According to ChEMBL document CHEMBL4814064, “Azetidinimines as a novel series of non-covalent broad-spectrum inhibitors of β-lactamases with submicromolar activities against carbapenemases KPC-2 (class A), NDM-1 (class B) and OXA-48 (class D)” (Eur J Med Chem, 2021):
pIC50, pKi: −log10 of the molar value.

Legend:
[1] = Inhibition of NDM-1 (unknown origin) expressed in Escherichia coli BW25113deltabamBdeltatolC mutant using nitrocefin as substrate by colorimetric analysis; design: species or system Bacteria
[2] = Inhibition of Escherichia coli NTBC121 NDM-1 by UV absorbance analysis
[3] = test system: HCT-116; experiment: Cytotoxicity against human HCT-116 cells assessed as reduction in cell viability measured after 72 hrs by MTS assay; type: cell-based; details: HCT-116, 72 h
How it was run: (§1)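 Cells grown at 37 °C in 5% CO2: MRC-5 in DMEM and HCT116 in RPMI 1640, each with 10% FCS and 1% glutamine. Seeded at 2.5 × 10³ cells/well, dosed after 24 h, exposed 72 h, then read at 490 nm after 2 h with reagent. IC50 = concentration halving absorbance versus untreated; triplicate.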

[4] = test system: Bacteria; experiment: Inhibition of OXA-48 (unknown origin) expressed in Escherichia coli BL21 (DE3) at 10 uM incubated for 3 mins by spectrophotometric analysis relative to control
How it was run: (§2)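 OXA-48 at 5.8 nM (His-tagged, expressed in BL21(DE3), purified in K2SO4 buffers) in 100 mM phosphate pH 7 plus 50 mM NaHCO3. Inhibitor preincubated 3 min; substrate 100 µM imipenem; initial velocities at 297 nm, 600 s, 25 °C. Seven inhibitor concentrations in triplicate give IC50, converted to Ki by Cheng–Prusoff; percent inhibition at 10 µM.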

[5] = test system: Escherichia coli; experiment: Potentiation of imipenem-induced antibacterial activity against Escherichia coli clinical isolate GUE expressing NDM-1 assessed as fold change in imipenem MIC at 200 uM incubated for 18 to 24 hrs by broth microdilution method; type: functional; details: time 18-24 hrs
[6] = test system: MRC5; experiment: Cytotoxicity against human MRC-5 cells assessed as reduction in cell viability measured after 72 hrs by MTS assay; type: cell-based; details: MRC5, 72 h; how it was run: as §1
[7] = Metabolic stability in mouse liver microsomes at 5 uM assessed as intrinsic clearance measured per mg protein by UPLC-MS/MS analysis; type: ADME, Microsome; details: read-out: CLH
How it was run: (§3)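 Test compound at 5 µM with 0.5 mg/mL pooled male mouse liver microsomes in 0.1 M phosphate pH 7.4 at 37 °C. Reaction started with 1 mM NADPH and sampled at 0–45 min in duplicate; a no-NADPH control was run. Quenched with cold acetonitrile; parent measured by UPLC-MS/MS (MRM). t1/2 from log-linear decay; CLint per mg microsomal protein.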

[8] = Inhibition of NDM-1 (unknown origin) expressed in Escherichia coli BL21 (DE3) incubated for 3 mins by spectrophotometric analysis; design: species or system Bacteria; details: read-out: Ki
How it was run: (§4)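 NDM-1 (1 nM, His-tagged, expressed in E. coli BL21(DE3) with 1 mM IPTG for 3 h at 37 °C, purified, kept with 50 µM ZnSO4). Run in 100 mM phosphate pH 7 with 50 µM ZnSO4, 3 min enzyme–inhibitor preincubation, then 100 µM imipenem. Initial rates at 297 nm over 600 s, 25 °C. Triplicate seven-point IC50 converted to Ki (Cheng–Prusoff); percent inhibition at 10 µM.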

[9] = molecular target: Class A carbapenemase KPC-2 (Escherichia coli) (UniProt A8DS27); experiment: Inhibition of KPC-2 (unknown origin) expressed in Escherichia coli BL21 (DE3) at 10 uM incubated for 3 mins by spectrophotometric analysis relative to control
How it was run: (§5)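 Preincubated 3 min with inhibitor in 100 mM phosphate pH 7. Imipenem 100 µM; hydrolysis followed at 297 nm for 600 s at 25 °C. IC50 from seven concentrations in triplicate; Ki by Cheng–Prusoff. Percent inhibition read at 10 µM.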

[10] = test system: Bacteria; experiment: Inhibition of NDM-1 (unknown origin) expressed in Escherichia coli BL21 (DE3) at 10 uM incubated for 3 mins by spectrophotometric analysis relative to control; how it was run: as §4
[11] = Metabolic stability in mouse liver microsomes at 5 uM after 45 min absence of NADPH by UPLC-MS/MS analysis; type: ADME, Microsome; details: read-out: Stabilty; how it was run: as §3
[12] = test system: Escherichia coli; experiment: Potentiation of imipenem-induced antibacterial activity against Escherichia coli clinical isolate GUE expressing NDM-1 assessed as imipenem MIC at 50 uM incubated for 18 to 24 hrs by broth microdilution method (reference value: 16 ug/ml); type: functional; details: time 18-24 hrs
[13] = molecular target: Class A carbapenemase KPC-2 (Escherichia coli, UniProt A8DS27); experiment: Inhibition of KPC-2 (unknown origin) expressed in Escherichia coli BL21 (DE3) incubated for 3 mins by spectrophotometric analysis; details: read-out: Ki; how it was run: as §5
[14] = test system: Escherichia coli; experiment: Potentiation of imipenem-induced antibacterial activity against Escherichia coli clinical isolate GUE expressing NDM-1 assessed as imipenem MIC at 100 uM incubated for 18 to 24 hrs by broth microdilution method (reference value: 16 ug/ml); type: functional; details: time 18-24 hrs
[15] = Inhibition of OXA-48 (unknown origin) expressed in Escherichia coli BL21 (DE3) incubated for 3 mins by spectrophotometric analysis; design: species or system Bacteria; details: read-out: Ki; how it was run: as §2
[16] = test system: Escherichia coli; experiment: Potentiation of imipenem-induced antibacterial activity against Escherichia coli clinical isolate GUE expressing NDM-1 assessed as imipenem MIC at 20 uM incubated for 18 to 24 hrs by broth microdilution method (reference value: 16 ug/ml); type: functional; details: time 18-24 hrs
[17] = test system: Escherichia coli; experiment: Potentiation of imipenem-induced antibacterial activity against Escherichia coli clinical isolate GUE expressing NDM-1 assessed as fold change in imipenem MIC at 50 uM incubated for 18 to 24 hrs by broth microdilution method; type: functional; details: time 18-24 hrs
[18] = test system: Bacteria; experiment: Inhibition of NDM-4 (unknown origin) expressed in Escherichia coli BL21(DE3) at 10 uM
How it was run: (§6)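 Enzymes cloned into pET41b from clinical enterobacterial DNA and expressed in E. coli BL21(DE3) overnight at 22 °C with 0.2 mM IPTG. His-tag affinity then Superdex 75 gel filtration (100 mM phosphate pH 7, 150 mM NaCl); dialysed into 10 mM Tris-HCl pH 7.6, with 50 µM ZnSO4 added for NDM and VIM variants.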

[19] = test system: Bacteria; experiment: Inhibition of VIM-52 (unknown origin) expressed in Escherichia coli BL21(DE3) at 10 uM; how it was run: as §6
[20] = test system: Bacteria; experiment: Inhibition of CMY-2 (unknown origin) expressed in Escherichia coli BL21(DE3) at 10 uM; how it was run: as §6
[21] = test system: Bacteria; experiment: Inhibition of CTX-M-15 (unknown origin) expressed in Escherichia coli BL21(DE3) at 10 uM; how it was run: as §6
[22] = test system: Bacteria; experiment: Inhibition of NDM-9 (unknown origin) expressed in Escherichia coli BL21(DE3) at 10 uM; how it was run: as §6
[23] = test system: Bacteria; experiment: Inhibition of NDM-7 (unknown origin) expressed in Escherichia coli BL21(DE3) at 10 uM; how it was run: as §6
[24] = test system: Bacteria; experiment: Inhibition of VIM-1 (unknown origin) expressed in Escherichia coli BL21(DE3) at 10 uM; how it was run: as §6
[25] = Inhibition of NDM-1 (unknown origin); design: species or system Bacteria

Row | SMILES | inhibition [4] [%] | microsomal CLint at 5 µM [7] [µL/min/mg] | inhibition [9] [%] | inhibition [10] [%] | remaining at 0.75 h, 5 µM [11] [%] | MIC [12] [µg/mL] | pKi [13] | MIC [14] [µg/mL] | MIC [16] [µg/mL] | pIC50 [3] | pIC50 [6] | pKi [8] | pKi [15] | further results
1 | N[C@H](CN[C@H](CN[C@@H](CC(=O)O)C(=O)O)C(=O)O)C(=O)O |  |  |  |  |  |  |  |  |  |  |  |  |  | pIC50 [1]: 5.40
2 | O=C(O)c1ncsc1NS(=O)(=O)c1cccnc1 |  |  |  |  |  |  |  |  |  |  |  |  |  | pIC50 [2]: 5.57
3 | Oc1ccc(N2/C(=N/c3ccc(I)cc3)CC2c2ccc(Cl)cc2Cl)cc1 (racemic) | > 50 | 13.9 | > 50 | > 50 | 96 | 4 | 6.55 | 4 | 8 | 4.49 | 4.70 | 7.15 | 7.15 | inhibition [18]: 100%; inhibition [19]: 0%; inhibition [20]: 86%; inhibition [21]: 83%; inhibition [22]: 100%; inhibition [23]: 100%; inhibition [24]: 100%
4 | CN1CCN(NC(=O)CN2C(=O)/C(=C/c3c(Cl)ccc(Cl)c3Cl)SC2=S)CC1 |  |  |  |  |  |  |  |  |  |  |  |  |  | pIC50 [25]: 5.03

Second part, led by results:

Row | inhibition [4] [%] | microsomal CLint at 5 µM [7] [µL/min/mg] | inhibition [9] [%] | inhibition [10] [%] | remaining at 0.75 h, 5 µM [11] [%] | MIC [12] [µg/mL] | pKi [13] | MIC [14] [µg/mL] | MIC [16] [µg/mL] | SMILES | pIC50 [3] | pIC50 [6] | pKi [8] | pKi [15] | further results
5 | > 50 | 2 | > 50 | > 50 | 83 | 16 | 5.72 | 16 | 16 | COc1ccc(N2/C(=N/c3ccc(I)cc3)CC2c2ccc(Cl)cc2Cl)cc1 (racemic) | < 4.00 | < 4.00 | 6.66 | 6.04 | fold change (FC) [5]: 2
6 | 41 | 7.6 | > 50 | > 50 | 100 | 4 | 5.43 | 2 | 16 | Clc1ccc(C2C/C(=N\c3ccc(I)cc3)N2c2ccc(OCc3ccccc3)cc2)c(Cl)c1 (racemic) | < 4.00 | < 4.00 | 6.44 |  | fold change (FC) [17]: 4
